In brackets after ≈: the same amount, converted by molar mass. Activity calls are given as the source filed them. The calls are words filed in the database; no cut-off is given here.
What was measured:
Influenza A virus [1] = assay: Antiviral activity against Influenza A virus H3N2 infected in MDCK cells assessed as cell viability at 100 ug/ml after 2 days by MTS assay; format: functional, organism-based
[2] = Selectivity index, ratio of minimum concentration required to cause microscopically detectable alteration in human HEL cells to EC50 for Herpes simplex virus-1 KOS; format: toxicity, cell-based; settings: read-out: Selectivity Index
How it was run: (§1)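 Cytotoxicity was taken as the concentration causing a microscopically detectable change in normal cell morphology (Vero or HEL). […] The selectivity index is the first divided by the second.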

Influenza B virus [3] = assay: Antiviral activity against influenza B virus infected in MDCK cells assessed as cell viability at 100 ug/ml after 2 days by MTS assay; format: functional, organism-based
Sindbis virus [4] = assay: Antiviral activity against Sindbis virus infected in african green monkey Vero cells assessed as protection against virus-induced cytopathogenicity after 2 days; format: functional, organism-based; settings: 48 h
[5] = test system: Respiratory syncytial virus; assay: Antiviral activity against Respiratory syncytial virus infected in human HeLa cells assessed as protection against virus-induced cytopathogenicity after 2 days; format: functional, organism-based; settings: 48 h
[6] = Cytotoxicity against cat CRFK cells by MTS assay; format: cell-based, Felis catus; settings: crfk
How it was run: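 In uninfected CRFK cells, the 50% cytotoxic concentration was derived from cell viability measured by the colorimetric formazan-based MTS assay.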

Influenza B virus [7] = assay: Antiviral activity against influenza B virus infected in MDCK cells assessed as protection against virus-induced cytopathogenicity at 100 ug/ml after 2 days; format: functional, organism-based
How it was run: (§2)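 Infected MDCK cells were treated. […] N.A. means not active at the highest concentration tested or at a subtoxic concentration.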

[8] = Cytotoxicity against human HeLa cells assessed as minimum concentration required to cause microscopically detectable alteration after 2 days; format: cell-based; settings: read-out: Activity
Human respirovirus 3 = assay: Antiviral activity against Para influenza-3 virus infected in african green monkey Vero cells assessed as protection against virus-induced cytopathogenicity after 2 days; format: functional, organism-based; settings: Human respirovirus 3, Vero, 48 h
Coxsackievirus B4 [9] = assay: Antiviral activity against Coxsackie virus B4 infected in african green monkey Vero cells assessed as protection against virus-induced cytopathogenicity after 2 days; format: functional, organism-based; settings: Enterovirus B, 48 h
[10] = test system: Vesicular stomatitis virus; assay: Antiviral activity against Vesicular stomatitis virus infected in human HEL cells assessed as protection against virus-induced cytopathogenicity after 2 days; format: functional, organism-based; settings: 48 h
[11] = test system: Feline infectious peritonitis virus; assay: Antiviral activity against Feline coronavirus FIPV infected in cat CRFK cells assessed as protection against virus-induced cytopathogenicity after 2 days by MTS assay; format: functional, cell-based; settings: Alphacoronavirus 1, CRFK, 48 h
Human alphaherpesvirus 2 = assay: Antiviral activity against Herpes simplex virus-2 G infected in human HEL cells assessed as protection against virus-induced cytopathogenicity after 2 days; format: functional, organism-based; settings: Human alphaherpesvirus 2, strain G, 48 h
[12] = test system: Vesicular stomatitis virus; assay: Antiviral activity against Vesicular stomatitis virus infected in human HeLa cells assessed as protection against virus-induced cytopathogenicity after 2 days; format: functional, organism-based; settings: 48 h
[13] = Selectivity index, ratio of minimum concentration required to cause microscopically detectable alteration in human HEL cells to EC50 for acyclovir-resistant TK deficient Herpes simplex virus-1 KOS; format: toxicity, cell-based; settings: read-out: Selectivity Index; how it was run: as §1
Influenza A virus [14] = assay: Antiviral activity against Influenza A virus H3N2 infected in MDCK cells assessed as protection against virus-induced cytopathogenicity at 100 ug/ml after 2 days; format: functional, organism-based; how it was run: as §2
[15] = Selectivity index, ratio of minimum concentration required to cause microscopically detectable alteration in human HEL cells to EC50 for acyclovir-resistant TK deficient Vaccina virus; format: toxicity, cell-based; settings: read-out: Selectivity Index; how it was run: as §1
Punta Toro virus [16] = assay: Antiviral activity against Punta Toro virus infected in african green monkey Vero cells assessed as protection against virus-induced cytopathogenicity after 2 days; format: functional, organism-based; settings: 48 h
MDCK = assay: (§3) Cytotoxicity against MDCK cells by MTS assay; format: cell-based, Canis lupus familiaris; settings: dog, mdck
How it was run: (§4)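 In Madin Darby canine kidney cells, the 50% cytotoxic concentration was derived from cell viability measured by the colorimetric formazan-based MTS assay.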

Coxsackievirus B4 [17] = assay: Antiviral activity against Coxsackie virus B4 infected in human HeLa cells assessed as protection against virus-induced cytopathogenicity after 2 days; format: functional, organism-based; settings: Enterovirus B, 48 h
[18] = Cytotoxicity against MDCK cells assessed as minimum concentration required to cause microscopically detectable alteration after 2 days; format: cell-based, Canis lupus familiaris; settings: dog, read-out: Activity
[19] = Selectivity index, ratio of minimum concentration required to cause microscopically detectable alteration in human HEL cells to EC50 for Herpes simplex virus-2 G; format: toxicity, cell-based; settings: read-out: Selectivity Index; how it was run: as §1
Felid alphaherpesvirus 1 = assay: Antiviral activity against Feline herpes virus infected in cat CRFK cells assessed as protection against virus-induced cytopathogenicity after 2 days by MTS assay; format: functional, organism-based; settings: Felid alphaherpesvirus 1, CRFK, 48 h
Human alphaherpesvirus 1 [20] = assay: Antiviral activity against acyclovir-resistant TK deficient Herpes simplex virus-1 KOS infected in human HEL cells assessed as protection against virus-induced cytopathogenicity after 2 days; format: functional, organism-based; settings: Human alphaherpesvirus 1, KOS, 48 h
Human alphaherpesvirus 1 [21] = assay: Antiviral activity against Herpes simplex virus-1 KOS infected in human HEL cells assessed as protection against virus-induced cytopathogenicity after 2 days; format: functional, organism-based; settings: Human alphaherpesvirus 1, KOS, 48 h
[22] = test system: Mammalian orthoreovirus 1; assay: Antiviral activity against Reovirus-1 infected in african green monkey Vero cells assessed as protection against virus-induced cytopathogenicity after 2 days; format: functional, organism-based; settings: Mammalian orthoreovirus 1, Vero, 48 h
Influenza A virus [23] = assay: Antiviral activity against influenza A virus H1N1 infected in MDCK cells assessed as protection against virus-induced cytopathogenicity at 100 ug/ml after 2 days; format: functional, organism-based; how it was run: as §2
[24] = Cytotoxicity against african green monkey Vero cells assessed as minimum concentration required to cause microscopically detectable alteration after 2 days; format: cell-based; settings: chlorocebus sabaeus, read-out: Activity
Influenza A virus [25] = assay: Antiviral activity against influenza A virus H1N1 infected in MDCK cells assessed as cell viability at 100 ug/ml after 2 days by MTS assay; format: functional, organism-based
[26] = Cytotoxicity against human HEL cells assessed as minimum concentration required to cause microscopically detectable alteration after 2 days; format: cell-based; settings: read-out: Activity
Influenza B virus [27] = assay: Antiviral activity against influenza B virus infected in MDCK cells assessed as cell viability after 2 days by MTS assay; format: functional, organism-based
Influenza B virus [28] = assay: Antiviral activity against influenza B virus infected in MDCK cells assessed as protection against virus-induced cytopathogenicity after 2 days; format: functional, organism-based; how it was run: as §2
[29] = as §3; format: cell-based, Canis lupus familiaris; settings: dog, MDCK cells; how it was run: as §4
Sindbis virus [30] = assay: Antiviral activity against Sindbis virus infected in african green monkey Vero cells assessed as inhibition of viral replication; format: functional, organism-based
Punta Toro virus [31] = assay: Antiviral activity against Punta Toro virus infected in african green monkey Vero cells assessed as inhibition of viral replication; format: functional, organism-based
[32] = Selectivity index, ratio of minimum concentration required to cause microscopically detectable alteration in green monkey Vero cells to EC50 for Punta Toro virus; format: toxicity, cell-based; settings: read-out: Selectivity Index; how it was run: as §1
Coxsackievirus B4 [33] = assay: Antiviral activity against Coxsackie virus B4 infected in african green monkey Vero cells assessed as inhibition of viral replication; format: functional, organism-based
[34] = test system: Mammalian orthoreovirus 1; assay: Antiviral activity against Reovirus-1 infected in african green monkey Vero cells assessed as inhibition of viral replication; format: functional, organism-based
[35] = Selectivity index, ratio of minimum concentration required to cause microscopically detectable alteration in green monkey Vero cells to EC50 for Sindbis virus; format: toxicity, cell-based; settings: read-out: Selectivity Index; how it was run: as §1
[36] = Selectivity index, ratio of minimum concentration required to cause microscopically detectable alteration in green monkey Vero cells to EC50 for sCoxsackie virus B4; format: toxicity, cell-based; settings: read-out: Selectivity Index; how it was run: as §1
[37] = Selectivity index, ratio of minimum concentration required to cause microscopically detectable alteration in green monkey Vero cells to EC50 for Reovirus-1; format: toxicity, cell-based; settings: read-out: Selectivity Index; how it was run: as §1

Compound	EC50 (Influenza A virus [1])	EC50 (Influenza B virus [3])	EC50 (Sindbis virus [4])	EC50 [5]	CC50 [6]	EC50 (Influenza B virus [7])	MCC at 48 h [8]	EC50 (Human respirovirus 3)	EC50 (Coxsackievirus B4 [9])	EC50 [10]	EC50 [11]	EC50 (Human alphaherpesvirus 2)	EC50 [12]	EC50 (Influenza A virus [14])	EC50 (Punta Toro virus [16])	CC50 (MDCK)	EC50 (Coxsackievirus B4 [17])	MCC at 48 h [18]	EC50 (Felid alphaherpesvirus 1)	EC50 (Human alphaherpesvirus 1 [20])	other results
O=c1c2ccccc2nc(-c2ccccc2)n1/N=C/c1ccccc1	Not Active	Not Active	> 4 µg/mL	> 4 µg/mL	3.7 µg/mL (≈ 11.4 µM)	Not Active	20 µg/mL	> 4 µg/mL	> 4 µg/mL	> 100 µg/mL	> 0.8 µg/mL	9 µg/mL (≈ 27.7 µM)	> 4 µg/mL	Not Active	> 4 µg/mL	15 µg/mL (≈ 46.1 µM)	> 4 µg/mL	20 µg/mL	> 0.8 µg/mL	9 µg/mL (≈ 27.7 µM)	selectivity ratio [2]: 14; selectivity ratio [13]: 11; selectivity ratio [15]: 11; selectivity ratio [19]: 11; EC50 (Human alphaherpesvirus 1 [21]): 7 µg/mL (≈ 21.5 µM); EC50 [22]: > 4 µg/mL; EC50 (Influenza A virus [23]): Not Active; MCC at 48 h [24]: 20 µg/mL; EC50 (Influenza A virus [25]): Not Active; MCC at 48 h [26]: > 100 µg/mL
CC(N)C12CC3CC(CC(C3)C1)C2 (configuration not stated) [RIMANTADINE]																472 µg/mL (≈ 2630 µM)		1000 µg/mL			EC50 (Influenza B virus [27]): Not Active; EC50 (Influenza B virus [28]): Not Active
NC12CC3CC(CC(C3)C1)C2 [AMANTADINE]																		> 1000 µg/mL			EC50 (Influenza B virus [27]): Not Active; EC50 (Influenza B virus [28]): Not Active; CC50 [29]: > 1000 µg/mL
O=c1c2ccccc2nc(-c2ccccc2)n1/N=C/c1ccccc1O	Not Active	Not Active	5 µg/mL (≈ 14.6 µM)	> 0.8 µg/mL	11.2 µg/mL (≈ 32.8 µM)	Not Active	4 µg/mL	> 20 µg/mL	10 µg/mL (≈ 29.3 µM)	15 µg/mL (≈ 43.9 µM)	> 4 µg/mL	1 µg/mL (≈ 2.93 µM)	> 0.8 µg/mL	Not Active	3 µg/mL (≈ 8.79 µM)	2.6 µg/mL (≈ 7.62 µM)	> 0.8 µg/mL	≥ 0.8 µg/mL	> 4 µg/mL	1 µg/mL (≈ 2.93 µM)	inhibition (Sindbis virus [30]): Active; inhibition (Punta Toro virus [31]): Active; selectivity ratio [2]: 100; selectivity ratio [32]: 33; inhibition (Coxsackievirus B4 [33]): Active; selectivity ratio [13]: 100; inhibition [34]: Active; selectivity ratio [15]: 125; selectivity ratio [35]: 20; selectivity ratio [19]: 100; EC50 (Human alphaherpesvirus 1 [21]): 1 µg/mL (≈ 2.93 µM); EC50 [22]: 10 µg/mL (≈ 29.3 µM); EC50 (Influenza A virus [23]): Not Active; selectivity ratio [36]: 10; MCC at 48 h [24]: 100 µg/mL; EC50 (Influenza A virus [25]): Not Active; MCC at 48 h [26]: 100 µg/mL; selectivity ratio [37]: 10
COc1ccc(/C=N/n2c(-c3ccccc3)nc3ccccc3c2=O)cc1	Not Active	Not Active	> 20 µg/mL	> 4 µg/mL	13.7 µg/mL (≈ 38.5 µM)	Not Active	20 µg/mL	> 20 µg/mL	> 20 µg/mL	> 100 µg/mL	> 4 µg/mL	8 µg/mL (≈ 22.5 µM)	> 4 µg/mL	Not Active	> 20 µg/mL	8.2 µg/mL (≈ 23.1 µM)	> 4 µg/mL	20 µg/mL	> 4 µg/mL	9 µg/mL (≈ 25.3 µM)	selectivity ratio [2]: 11; selectivity ratio [13]: 11; selectivity ratio [15]: 11; selectivity ratio [19]: 13; EC50 (Human alphaherpesvirus 1 [21]): 9 µg/mL (≈ 25.3 µM); EC50 [22]: > 20 µg/mL; EC50 (Influenza A virus [23]): Not Active; MCC at 48 h [24]: 100 µg/mL; EC50 (Influenza A virus [25]): Not Active; MCC at 48 h [26]: > 100 µg/mL
C/C(=N\n1c(-c2ccccc2)nc2ccccc2c1=O)c1ccccc1	Not Active	Not Active	> 20 µg/mL	> 100 µg/mL	2.6 µg/mL (≈ 7.66 µM)	Not Active	> 100 µg/mL	> 20 µg/mL	> 20 µg/mL	> 100 µg/mL	> 0.8 µg/mL	> 100 µg/mL	> 100 µg/mL	Not Active	> 20 µg/mL	> 100 µg/mL	> 100 µg/mL	100 µg/mL	> 0.8 µg/mL	> 100 µg/mL	EC50 (Human alphaherpesvirus 1 [21]): > 100 µg/mL; EC50 [22]: > 20 µg/mL; EC50 (Influenza A virus [23]): Not Active; MCC at 48 h [24]: 100 µg/mL; EC50 (Influenza A virus [25]): Not Active; MCC at 48 h [26]: > 100 µg/mL
